Results from ChEMBL document CHEMBL1153148, “Addressing species specific metabolism and solubility issues in a quinoline series of oral PDE4 inhibitors” (Bioorg Med Chem Lett, 2010).
Converted amounts (≈) assume the structure as drawn.

What was measured:
Blood = experiment: Inhibition of LPS-induced TNFalpha production in human whole blood; format: functional, tissue-based
[1] = biological target: 3',5'-cyclic-AMP phosphodiesterase 4B (Homo sapiens, UniProt Q07343); experiment: Inhibition of PDE4B catalytic domain by scintillation proximity assay
Chain of 3',5'-cyclic-AMP phosphodiesterase 4B (Q07343 whole entry, the tested form may be a part): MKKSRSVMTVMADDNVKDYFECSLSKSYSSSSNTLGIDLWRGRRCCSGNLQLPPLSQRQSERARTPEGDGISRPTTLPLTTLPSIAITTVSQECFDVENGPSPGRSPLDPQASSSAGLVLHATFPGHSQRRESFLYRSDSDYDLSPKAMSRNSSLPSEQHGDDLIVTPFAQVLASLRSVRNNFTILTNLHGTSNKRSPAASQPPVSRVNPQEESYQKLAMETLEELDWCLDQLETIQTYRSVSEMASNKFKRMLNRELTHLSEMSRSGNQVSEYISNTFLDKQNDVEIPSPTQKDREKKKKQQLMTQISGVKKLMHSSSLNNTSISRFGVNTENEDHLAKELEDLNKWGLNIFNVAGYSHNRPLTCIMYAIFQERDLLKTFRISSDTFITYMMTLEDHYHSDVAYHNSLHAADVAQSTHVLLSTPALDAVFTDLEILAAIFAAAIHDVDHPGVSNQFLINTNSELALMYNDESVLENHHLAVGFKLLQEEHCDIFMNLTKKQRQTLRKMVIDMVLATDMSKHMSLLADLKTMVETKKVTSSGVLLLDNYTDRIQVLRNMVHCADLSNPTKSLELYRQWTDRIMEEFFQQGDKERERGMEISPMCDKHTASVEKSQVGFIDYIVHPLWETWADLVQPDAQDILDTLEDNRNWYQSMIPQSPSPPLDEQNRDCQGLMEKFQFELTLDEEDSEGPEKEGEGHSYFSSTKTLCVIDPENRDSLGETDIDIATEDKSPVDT
Procedure, shortened: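 PDE4B catalytic activity inhibition measured by scintillation proximity assay; pIC50 reported as mean of two determinations.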

[2] = Aqueous solubility of the compound; format: physicochemical
[3] = Oral bioavailability in rat; format: ADME, organism-based; details: in vivo
[4] = Oral bioavailability in cynomolgus monkey; format: ADME, organism-based, Macaca fascicularis; details: in vivo
Procedure, shortened: (§1)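 Cynomolgus monkey pharmacokinetics after oral dosing as a solution in 10% DMSO, 15% PEG400, 75% water; a second arm used suspension dosing of particle-size-reduced material in 1% methyl cellulose. Values are means of three experiments.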

[5] = Clearance in cynomolgus monkey plasma; format: ADME, organism-based, Macaca fascicularis; procedure, shortened: as §1
[6] = Half life in cynomolgus monkey; format: ADME, organism-based, Macaca fascicularis; details: in vivo; procedure, shortened: as §1
[7] = Selectivity for PDE4B over PDE1
[8] = Selectivity for PDE4B over PDE2
[9] = Selectivity for PDE4B over PDE3
[10] = Selectivity for PDE4B over PDE5
[11] = Selectivity for PDE4B over PDE6
[12] = Selectivity for PDE4B over PDE7

Row | SMILES | IC50 (Blood) | IC50 [1] | solubility [2] | bioavailability [3] | bioavailability [4] | clearance [5] | half-life [6] | Selectivity ratio [7] | Selectivity ratio [8] | Selectivity ratio [9] | Selectivity ratio [10] | Selectivity ratio [11] | Selectivity ratio [12]
1 | CS(=O)(=O)c1ccc2c(c1)C(Nc1cncc(Cl)c1)=C(C(N)=O)NN2 | 31.6 nM | 0.794 nM | 7 µg/mL (≈ 18.4 µM) | 66% | – | – | – | – | – | – | – | – | –
2 | Cc1cc(S(C)(=O)=O)cc2c(Nc3cccc(C#N)c3)c(C(N)=O)c(=O)[nH]c12 | 25.1 nM | 1 nM | – | – | 52% | 5.9 mL/min/kg | 4.2 h | – | – | – | – | – | –
3 | Cc1cc(S(C)(=O)=O)cc2c(Nc3cccc(C#N)c3)c(C(N)=O)cnc12 | 12.6 nM | – | 1 µg/mL (≈ 2.63 µM) | – | 33% | 82 mL/min/kg | 0.8 h | – | – | – | – | – | –
4 | CS(=O)(=O)c1cc(F)c2c(c1)C(Nc1cncc(F)c1)=C(C(N)=O)NN2 | 158 nM | 0.631 nM | – | – | – | – | – | – | – | – | – | – | –
5 | CC(C)(C)S(=O)(=O)c1ccc2c(c1)C(Nc1cncc(F)c1)=C(C(N)=O)NN2 | 12.6 nM | 0.501 nM | 1 µg/mL (≈ 2.47 µM) | 57% | – | – | – | – | – | – | – | – | –

Stronger by IC50 (Blood), values ahead:

Row | IC50 (Blood) | IC50 [1] | solubility [2] | bioavailability [3] | bioavailability [4] | clearance [5] | half-life [6] | Selectivity ratio [7] | Selectivity ratio [8] | Selectivity ratio [9] | Selectivity ratio [10] | Selectivity ratio [11] | Selectivity ratio [12] | SMILES
6 | 5.01 nM | < 0.501 nM | 37 µg/mL (≈ 98 µM) | 34% | – | – | – | – | – | – | – | – | – | Cc1cc(S(C)(=O)=O)cc2c1NNC(C(N)=O)=C2Nc1cncc(F)c1
7 | 2.51 nM | < 1 nM | 1 µg/mL (≈ 2.61 µM) | 17% | 64% | 1.6 mL/min/kg | 7.2 h | > 100 | > 100 | > 100 | > 100 | > 100 | > 100 | Cc1cc(S(C)(=O)=O)cc2c1NNC(C(N)=O)=C2Nc1cccc(C#N)c1
8 | 10 nM | 0.316 nM | – | 41% | – | – | – | – | – | – | – | – | – | CCn1nccc1NC1=C(C(N)=O)NNc2c(C)cc(S(=O)(=O)CC)cc21
9 | 1.58 nM | 0.0794 nM | 12 µg/mL (≈ 30.5 µM) | 50% | – | – | – | – | – | – | – | – | – | Cc1cc(S(C)(=O)=O)cc2c1NNC(C(N)=O)=C2Nc1cncc(Cl)c1
